ChEMBL document CHEMBL5126583, “Cytotoxicity of cinchona alkaloid organocatalysts against MES-SA and MES-SA/Dx5 multidrug-resistant uterine sarcoma cell lines” (Bioorg Med Chem, 2022)
Activity calls are given as the source filed them. The rule behind the calls is not given here.

Experiments:
[1] = Resistance ratio of IC50 for cytotoxicity against multidrug resistance human MES-SA/Dx5 cells to IC50 for cytotoxicity against human MES-SA cells; format: functional
MES-SA/Dx5 [2] = assay: Cytotoxicity against multidrug resistance human MES-SA/Dx5 cells assessed as reduction on calcein accumulation by measuring cell distribution at 20 uM incubated for 15 mins by calcein-AM staining based flow cytometry analysis; format: functional; design: scale not given: the % may be the effect or the level left; conditions: 0.25 h
Procedure, shortened: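 Non-fluorescent Dx5 cells, 250 000 per tube, washed in serum-free DMEM, preincubated 5 min at 37 °C with compound at 20 µM. Calcein-AM then added (250 nM final) for 10 min more. Stopped with ice-cold PBS and kept on ice. Calcein fluorescence measured by flow cytometry, TO-PRO-3 live/dead gating. Controls: 20 µM verapamil, medium only.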

MES-SA/Dx5 [3] = assay: Cytotoxicity against multidrug resistance human MES-SA/Dx5 cells assessed as cell growth inhibition incubated for 144 hrs by fluorescence microplate reader assay; format: functional, cell-based; conditions: MES-SA/Dx5, 144 h
Procedure, shortened: (§1)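 MES-SA (mCherry) and doxorubicin-selected Dx5 (eGFP; pretreated with 500 nM doxorubicin to keep P-gp expression) co-cultured, 1250 cells each per well, settled overnight. Serial dilutions added, 144 h incubation. Viability read by fluorescence (mCherry ex 585/em 610 nm; eGFP ex 485/em 510 nm). IC50 by automated curve evaluation; two-sided unpaired t-test.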

MES-SA [4] = assay: Cytotoxicity against human MES-SA cells assessed as cell growth inhibition incubated for 144 hrs by fluorescence microplate reader assay; format: functional, cell-based; procedure, shortened: as §1
[5] = Resistance ratio of IC50 for cytotoxicity against multidrug resistance human MES-SA/Dx5 cells in presence of P-gp inhibitor Tariquidar to IC50 for cytotoxicity against human MES-SA cells in presence of P-gp inhibitor Tariquidar; format: functional
Procedure, shortened: (§2)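 Co-culture of fluorescent MES-SA (mCherry) and Dx5 (eGFP, doxorubicin 500 nM pretreated) exposed to serial dilutions plus 0.4 µM tariquidar for 144 h. Per-line fluorescence read-out gave IC50. Resistance ratio = IC50 Dx5 / IC50 MES-SA; significance by two-sided unpaired t-test.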

MES-SA/Dx5 [6] = assay: Cytotoxicity against multidrug resistance human MES-SA/Dx5 cells assessed as inhibition of calcein-AM efflux at 20 uM incubated for 15 mins in presence of metal chelator EDTA by calcein-AM staining based flow cytometry analysis; format: functional, cell-based
Procedure, shortened: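 Calcein accumulation in non-fluorescent Dx5 cells, 250 000 per tube, with every step from preincubation to measurement in PBS containing 1 µM EDTA. Cells preincubated 5 min with 20 µM compound, then 250 nM calcein-AM for 10 min at 37 °C. Read by flow cytometry with TO-PRO-3 live/dead stain. Controls: verapamil 20 µM, no inhibitor.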

MES-SA [7] = assay: Cytotoxicity against human MES-SA cells assessed as cell growth inhibition incubated for 144 hrs in presence of P-gp inhibitor Tariquidar by fluorescence microplate reader assay; format: functional, cell-based; procedure, shortened: as §2
MES-SA/Dx5 [8] = assay: Cytotoxicity against multidrug resistance human MES-SA/Dx5 cells assessed as cell growth inhibition incubated for 144 hrs in presence of P-gp inhibitor Tariquidar by fluorescence microplate reader assay; format: functional, cell-based; conditions: MES-SA/Dx5, 144 h; procedure, shortened: as §2
MES-SA/Dx5 [9] = assay: Inhibition of P-gp in multidrug resistance human MES-SA/Dx5 cells assessed as inhibition of calcein-AM efflux at 20 uM incubated for 15 mins by calcein-AM staining based flow cytometry analysis

| SMILES | Ratio IC50 [1] | Activity (MES-SA/Dx5 [2]) [%] | IC50 (MES-SA/Dx5 [3]) [µM] | IC50 (MES-SA [4]) [µM] | Ratio IC50 [5] | Activity (MES-SA/Dx5 [6]) | IC50 (MES-SA [7]) [µM] | IC50 (MES-SA/Dx5 [8]) [µM] | Activity (MES-SA/Dx5 [9]) |
| --- | --- | --- | --- | --- | --- | --- | --- | --- | --- |
| CC[C@H]1CN2CC[C@H]1C[C@H]2[C@@H](Nc1c(NCc2ccccc2)c(=O)c1=O)c1ccnc2ccc(OC)cc12 | 6.6 | 53.1 | 21 | 3.1 | 0.9 | Active | 3.9 | 3.4 | – |
| C#C[C@H]1CN2CC[C@H]1C[C@H]2[C@@H](Nc1c(Nc2cc(C(F)(F)F)cc(C(F)(F)F)c2)c(=O)c1=O)c1ccnc2ccc(OC)cc12 | 3.7 | – | 14 | 3.9 | 0.4 | – | 5.5 | 2.3 | – |
| CC[C@H]1CN2CC[C@H]1C[C@H]2[C@@H](NC(=S)Nc1cc(C(F)(F)F)cc(C(F)(F)F)c1)c1ccnc2ccc(OC)cc12 | 1.2 | – | 1.5 | 1.3 | 0.8 | – | 1 | 0.9 | – |
| CC[C@H]1CN2CC[C@H]1C[C@H]2[C@@H](N)c1ccnc2ccc(OC)cc12 | 1.3 | – | 105 | 80 | 0.6 | – | 82 | 48 | – |
| COc1cccc2c1C(=O)c1c(O)c3c(c(O)c1C2=O)C[C@@](O)(C(=O)CO)C[C@@H]3O[C@H]1C[C@H](N)[C@H](O)[C@H](C)O1 [DOXORUBICIN] | 62.5 | – | – | – | 0.8 | – | – | – | – |
| C#C[C@H]1CN2CC[C@H]1C[C@H]2[C@@H](N)c1ccnc2ccc(OC)cc12 | 5.6 | – | 161 | 29 | 4.9 | – | 30 | 146 | – |
| CC[C@H]1CN2CC[C@H]1C[C@H]2[C@@H](Nc1c(NCc2ccccc2)c(=S)c1=S)c1ccnc2ccc(OC)cc12 | 1.1 | – | 65 | 57 | 0.9 | – | 56 | 50 | Active |
| C=C[C@H]1CN2CC[C@H]1C[C@H]2[C@H](O)c1ccnc2ccc(OC)cc12 [QUININE] | 0.7 | – | 67 | 93 | 0.5 | – | 91 | 43 | Active |
| C#C[C@H]1CN2CC[C@H]1C[C@H]2[C@H](O)c1ccnc2ccc(OC)cc12 | 0.8 | – | 85 | 111 | 0.7 | – | 117 | 79 | – |
| CC[C@H]1CN2CC[C@H]1C[C@H]2[C@H](O)c1ccnc2ccc(OC)cc12 [HYDROQUININE] | 1 | – | 47 | 48 | – | – | – | – | – |
| C#C[C@H]1CN2CC[C@H]1C[C@H]2[C@@H](NC(=S)Nc1cc(C(F)(F)F)cc(C(F)(F)F)c1)c1ccnc2ccc(OC)cc12 | 0.9 | – | 3.9 | 4.2 | – | – | – | – | – |
| Oc1c(CN2CCCCC2)ccc2cccnc12 | 0.1 | – | – | – | – | – | – | – | – |
| C=C[C@H]1CN2CC[C@H]1C[C@H]2[C@@H](Nc1c(Nc2cc(C(F)(F)F)cc(C(F)(F)F)c2)c(=O)c1=O)c1ccnc2ccc(OC)cc12 | 3 | – | 12 | 4.2 | 0.5 | – | 4.9 | 2.7 | Active |
| C=C[C@H]1CN2CC[C@H]1C[C@H]2[C@@H](NC(=S)Nc1cc(C(F)(F)F)cc(C(F)(F)F)c1)c1ccnc2ccc(OC)cc12 | 1.2 | – | 2.8 | 2.3 | – | – | – | – | Active |
| CC[C@H]1CN2CC[C@H]1C[C@H]2[C@@H](Nc1c(Nc2cc(C(F)(F)F)cc(C(F)(F)F)c2)c(=O)c1=O)c1ccnc2ccc(OC)cc12 | 2.9 | – | 11 | 3.6 | 0.5 | – | 4.4 | 2.3 | – |
| C=C[C@H]1CN2CC[C@H]1C[C@H]2[C@@H](N)c1ccnc2ccc(OC)cc12 | 2.4 | – | 197 | 81 | 1 | – | 115 | 121 | Active |
